From PMC8295177 (Cancer discovery, 2021)
Values joined by “and” are separate entries in the source; they are usually repeats but may differ in a detail not shown here. Identical values can stand only once.

Columns and labels:
EGFRex20ins mutants = details: cited from earlier work
[1] = test system: patients treated with mobocertinib 160 mg daily; assay: Safety and tolerability; assay type: in vivo, human; details: for Treatment-related TEAE Anemia, Any Grade / Treatment-related TEAE Anemia, Grade ≥3 / Treatment-related TEAE Decreased appetite, Any Grade / Treatment-related TEAE Decreased appetite, Grade ≥3 / Treatment-related TEAE Dermatitis acneiform, Any Grade / Treatment-related TEAE Dermatitis acneiform, Grade ≥3 / Treatment-related TEAE Diarrhea, Any Grade / Treatment-related TEAE Diarrhea, Grade ≥3 / Treatment-related TEAE Dry skin, Any Grade / Treatment-related TEAE Dry skin, Grade ≥3 / Treatment-related TEAE Dyspepsia, Any Grade / Treatment-related TEAE Dyspepsia, Grade ≥3 / Treatment-related TEAE Fatigue, Any Grade / Treatment-related TEAE Fatigue, Grade ≥3 / Treatment-related TEAE GERD, Any Grade / Treatment-related TEAE GERD, Grade ≥3 / Treatment-related TEAE Increased lipase, Any Grade / Treatment-related TEAE Increased lipase, Grade ≥3 / Treatment-related TEAE Nausea, Any Grade / Treatment-related TEAE Nausea, Grade ≥3 / Treatment-related TEAE Paronychia, Any Grade / Treatment-related TEAE Paronychia, Grade ≥3 / Treatment-related TEAE Pruritus, Any Grade / Treatment-related TEAE Pruritus, Grade ≥3 / Treatment-related TEAE Rash maculo-papular, Any Grade / Treatment-related TEAE Rash maculo-papular, Grade ≥3 / Treatment-related TEAE Rash, Any Grade / Treatment-related TEAE Rash, Grade ≥3 / Treatment-related TEAE Stomatitis, Any Grade / Treatment-related TEAE Stomatitis, Grade ≥3 / Treatment-related TEAE Vomiting, Any Grade / Treatment-related TEAE Vomiting, Grade ≥3: number (%) of patients
How it was run: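 Safety pooled phase 1 and phase 2 patients who received at least one dose at an initial 160 mg daily, given orally in continuous 28-day cycles. Treatment-related TEAEs were tallied at any grade and at grade ≥3. The EGFRex20ins NSCLC subgroup came from dose escalation plus expansion cohort 1. Grade 3–4 toxicity led to withholding the drug, with up to two dose reductions allowed.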

[2] = test system: patients with advanced NSCLC refractory to standard therapies; assay: Phase 1 dose-escalation study; assay type: in vivo
[3] = Plasma pharmacokinetics of mobocertinib in dose-escalation patients; assay type: in vivo, human; details: oral
How it was run: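 Patients with NSCLC took oral capsules once daily in continuous 28-day cycles. Plasma was sampled at prespecified times after the first dose (Cycle 1, Day 1) and at steady state (Cycle 2, Day 1). Drug and active metabolites were quantified by validated LC-MS. Tmax, Cmax and AUC0–24 came from noncompartmental analysis. Effective half-life was derived from accumulation as a geometric mean.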

[4] = test system: previously treated NSCLC with EGFRex20ins mutations; assay: Investigator-assessed antitumor activity; assay type: in vivo, human; details: for Best confirmed response: Stable disease: observed ≥6 weeks after first dose
[5] = test system: unselected stage IV NSCLC; details: second-line monotherapy; cited from earlier work
[6] = 28 patients with EGFRex20ins mutations treated at 160 mg daily
[7] = 136 patients treated at 160 mg daily
[8] = all patients treated at 160 mg daily (n=136)
[9] = patients with EGFRex20ins treated at 160 mg daily (n=28)
[10] = 80 mg total daily dose (n=9), includes 80 mg daily and 40 mg twice daily

SMILES: C=CC(=O)N1CCC(Oc2cc3c(Nc4ccc(Cl)c(Cl)c4F)ncnc3cc2OC)CC1 [Poziotinib]
- inhibition of EGFRex20ins mutants in vitro (EGFRex20ins mutants): potent inhibition

SMILES: C=CC(=O)Nc1cc(Nc2ncc(C(=O)OC(C)C)c(-c3cn(C)c4ccccc34)n2)c(OC)cc1N(C)CCN(C)C [mobocertinib]
- patients with AEs leading to discontinuation [1, 6]: 25%
- patients with AEs requiring dose interruption [1, 6]: 57%
- patients with AEs requiring dose reduction [1, 6]: 18%
- patients who experienced a treatment-emergent adverse event (TEAE) [1, 7]: 99%
- patients with TEAEs considered related to mobocertinib treatment [1, 7]: 96%
- patients with TEAEs requiring discontinuation [1, 7]: 16%
- patients with TEAEs requiring dose interruption [1, 7]: 54%
- patients with TEAEs requiring dose reduction [1, 7]: 17%
- patients with grade 3 or higher treatment-related TEAEs [1, 7]: 40%
- patients with serious treatment-related TEAEs [1, 7]: 13%
- serious treatment-related TEAE diarrhea, patients [1, 7]: 4%
- serious treatment-related TEAE vomiting, patients [1, 7]: 4%
- treatment-related diarrhea, any grade, patients [1, 7]: 83%
- treatment-related diarrhea, grade ≥3, patients [1, 7]: 21%
- treatment-related nausea, any grade, patients [1, 7]: 43%
- treatment-related rash, any grade, patients [1, 7]: 33%
- treatment-related vomiting, any grade, patients [1, 7]: 26%
- diarrhea leading to discontinuation, patients ([1]; 136 patients treated at 160 mg daily (7/136)): 5%
- Treatment-related TEAE Anemia, Any Grade [1, 8]: 19 (14)
- Treatment-related TEAE Anemia, Grade ≥3 [1, 8]: 3 (2)
- Treatment-related TEAE Decreased appetite, Any Grade [1, 8]: 29 (21)
- Treatment-related TEAE Decreased appetite, Grade ≥3 [1, 8]: 1 (1)
- Treatment-related TEAE Dermatitis acneiform, Any Grade [1, 8]: 19 (14)
- Treatment-related TEAE Dermatitis acneiform, Grade ≥3 [1, 8]: 1 (1)
- Treatment-related TEAE Diarrhea, Any Grade [1, 8]: 113 (83)
- Treatment-related TEAE Diarrhea, Grade ≥3 [1, 8]: 28 (21)
- Treatment-related TEAE Dry skin, Any Grade [1, 8]: 30 (22)
- Treatment-related TEAE Dry skin, Grade ≥3 [1, 8]: 0
- Treatment-related TEAE Dyspepsia, Any Grade [1, 8]: 16 (12)
- Treatment-related TEAE Dyspepsia, Grade ≥3 [1, 8]: 0
- Treatment-related TEAE Fatigue, Any Grade [1, 8]: 28 (21)
- Treatment-related TEAE Fatigue, Grade ≥3 [1, 8]: 2 (1)
- Treatment-related TEAE GERD, Any Grade [1, 8]: 17 (13)
- Treatment-related TEAE GERD, Grade ≥3 [1, 8]: 0
- Treatment-related TEAE Increased lipase, Any Grade [1, 8]: 15 (11)
- Treatment-related TEAE Increased lipase, Grade ≥3 [1, 8]: 7 (5)
- Treatment-related TEAE Nausea, Any Grade [1, 8]: 58 (43)
- Treatment-related TEAE Nausea, Grade ≥3 [1, 8]: 5 (4)
- Treatment-related TEAE Paronychia, Any Grade [1, 8]: 22 (16)
- Treatment-related TEAE Paronychia, Grade ≥3 [1, 8]: 0
- Treatment-related TEAE Pruritus, Any Grade [1, 8]: 14 (10)
- Treatment-related TEAE Pruritus, Grade ≥3 [1, 8]: 0
- Treatment-related TEAE Rash maculo-papular, Any Grade [1, 8]: 22 (16)
- Treatment-related TEAE Rash maculo-papular, Grade ≥3 [1, 8]: 1 (1)
- Treatment-related TEAE Rash, Any Grade [1, 8]: 45 (33)
- Treatment-related TEAE Rash, Grade ≥3 [1, 8]: 1 (1)
- Treatment-related TEAE Stomatitis, Any Grade [1, 8]: 28 (21)
- Treatment-related TEAE Stomatitis, Grade ≥3 [1, 8]: 5 (4)
- Treatment-related TEAE Vomiting, Any Grade [1, 8]: 36 (26)
- Treatment-related TEAE Vomiting, Grade ≥3 [1, 8]: 5 (4)
- Treatment-related TEAE Anemia, Any Grade [1, 9]: 5 (18)
- Treatment-related TEAE Anemia, Grade ≥3 [1, 9]: 0
- Treatment-related TEAE Decreased appetite, Any Grade [1, 9]: 11 (39)
- Treatment-related TEAE Decreased appetite, Grade ≥3 [1, 9]: 0
- Treatment-related TEAE Dermatitis acneiform, Any Grade [1, 9]: 5 (18)
- Treatment-related TEAE Dermatitis acneiform, Grade ≥3 [1, 9]: 0
- Treatment-related TEAE Diarrhea, Any Grade [1, 9]: 23 (82)
- Treatment-related TEAE Diarrhea, Grade ≥3 [1, 9]: 9 (32)
- Treatment-related TEAE Dry skin, Any Grade [1, 9]: 5 (18)
- Treatment-related TEAE Dry skin, Grade ≥3 [1, 9]: 0
- Treatment-related TEAE Dyspepsia, Any Grade [1, 9]: 6 (21)
- Treatment-related TEAE Dyspepsia, Grade ≥3 [1, 9]: 0
- Treatment-related TEAE Fatigue, Any Grade [1, 9]: 4 (14)
- Treatment-related TEAE Fatigue, Grade ≥3 [1, 9]: 1 (4)
- Treatment-related TEAE GERD, Any Grade [1, 9]: 3 (11)
- Treatment-related TEAE GERD, Grade ≥3 [1, 9]: 0
- Treatment-related TEAE Increased lipase, Any Grade [1, 9]: 7 (25)
- Treatment-related TEAE Increased lipase, Grade ≥3 [1, 9]: 2 (7)
- Treatment-related TEAE Nausea, Any Grade [1, 9]: 11 (39)
- Treatment-related TEAE Nausea, Grade ≥3 [1, 9]: 3 (11)
- Treatment-related TEAE Paronychia, Any Grade [1, 9]: 8 (29)
- Treatment-related TEAE Paronychia, Grade ≥3 [1, 9]: 0
- Treatment-related TEAE Pruritus, Any Grade [1, 9]: 5 (18)
- Treatment-related TEAE Pruritus, Grade ≥3 [1, 9]: 0
- Treatment-related TEAE Rash maculo-papular, Any Grade [1, 9]: 7 (25)
- Treatment-related TEAE Rash maculo-papular, Grade ≥3 [1, 9]: 1 (4)
- Treatment-related TEAE Rash, Any Grade [1, 9]: 13 (46)
- Treatment-related TEAE Rash, Grade ≥3 [1, 9]: 0
- Treatment-related TEAE Stomatitis, Any Grade [1, 9]: 6 (21)
- Treatment-related TEAE Stomatitis, Grade ≥3 [1, 9]: 2 (7)
- Treatment-related TEAE Vomiting, Any Grade [1, 9]: 10 (36)
- Treatment-related TEAE Vomiting, Grade ≥3 [1, 9]: 2 (7)
- recommended phase 2 dose (RP2D) ([2]; human, in vivo, po, 28 days): 160 mg daily
- maximum tolerated dose (MTD) ([2]; oral, 28-day cycles, dose escalation 5-180 mg daily): 160 mg daily
- half-life ([3]; human, plasma): 11 to 17 h
- exposure (AUC0–24) dose dependence ([3]; dose range 5 mg to 180 mg daily): approximately dose-proportional
- Best confirmed response: Not evaluated ([4]; 80 mg total daily dose (n=9)): 0 n (%)
- Best confirmed response: Progressive disease ([4]; 80 mg total daily dose (n=9)): 1 (11) n (%)
- Best confirmed response: Complete response [4, 10]: 1 (11) n (%)
- Best confirmed response: Partial response [4, 10]: 1 (11) n (%)
- Best confirmed response: Stable disease ([4]; 80 mg total daily dose (n=9)): 6 (67) n (%)
- confirmed ORR ([4]; 120 mg daily (4/21)): 19%
- Best confirmed response: Complete response ([4]; 120 mg daily (n=21)): 1 (5) n (%)
- Best confirmed response: Not evaluated ([4]; 120 mg daily (n=21)): 3 (14) n (%)
- Best confirmed response: Partial response ([4]; 120 mg daily (n=21)): 3 (14) n (%)
- Best confirmed response: Progressive disease ([4]; 120 mg daily (n=21)): 3 (14) n (%)
- Best confirmed response: Stable disease ([4]; 120 mg daily (n=21)): 11 (52) n (%)
- investigator-assessed confirmed ORR ([4]; 160 mg daily (12/28; 95% CI 24–63%)): 43%
- disease control rate ([4]; 160 mg daily (24/28; 95% CI 67–96%)): 86%
- Best confirmed response: Complete response ([4]; 160 mg daily (n=28)): 0 n (%)
- Best confirmed response: Not evaluated ([4]; 160 mg daily (n=28)): 2 (7) n (%)
- Best confirmed response: Partial response ([4]; 160 mg daily (n=28)): 12 (43) n (%)
- Best confirmed response: Progressive disease ([4]; 160 mg daily (n=28)): 2 (7) n (%)
- Best confirmed response: Stable disease ([4]; 160 mg daily (n=28)): 12 (43) n (%)
- median PFS ([4]; 160 mg daily, 28 EGFRex20ins patients (95% CI 4.4–15.6)): 7.3 months and 7 months
- median duration of response in confirmed responders ([4]; 160 mg daily, 28 EGFRex20ins patients (95% CI 5.0–not reached)): 14 months and 13.9 months
- 12-month event-free rate (PFS) ([4]; 160 mg daily, 28 EGFRex20ins patients (95% CI 16–53%)): 34%
- investigator-assessed confirmed ORR ([4]; 160 mg daily, patients with baseline brain metastases (3/12; 95% CI 5–57%)): 25%
- median investigator-assessed PFS ([4]; 160 mg daily, patients with baseline brain metastases (95% CI 1.8–15.9)): 3.7 months
- 12-month event-free rate (PFS) ([4]; 160 mg daily, patients with baseline brain metastases (95% CI 3–52%)): 23%
- investigator-assessed confirmed ORR ([4]; 160 mg daily, patients without baseline brain metastases (9/16; 95% CI 30–80%)): 56%
- median duration of response in confirmed responders ([4]; 160 mg daily, patients without baseline brain metastases (95% CI 5.0–16.6)): 13.8 months
- 12-month event-free rate (PFS) ([4]; 160 mg daily, patients without baseline brain metastases (95% CI 18–66%)): 43%
- confirmed ORR ([4]; 5–40 mg daily (0/12)): 0%
- Best confirmed response: Complete response ([4]; 5–40 mg daily (n=12)): 0 n (%)
- Best confirmed response: Not evaluated ([4]; 5–40 mg daily (n=12)): 2 (17) n (%)
- Best confirmed response: Partial response ([4]; 5–40 mg daily (n=12)): 0 n (%)
- Best confirmed response: Progressive disease ([4]; 5–40 mg daily (n=12)): 7 (58) n (%)
- confirmed ORR ([4]; 5–40 mg daily (n=12)): 0 [0–26] n (%) [95% CI]
- Best confirmed response: Stable disease ([4]; 5–40 mg daily (n=12)): 3 (25) n (%)
- confirmed ORR ([4]; 80-mg total daily dose (2/9)): 22%

SMILES: CC(=O)O[C@@]12CO[C@@H]1C[C@H](O)[C@@]1(C)C(=O)[C@H](O)C3=C(C)[C@@H](OC(=O)[C@H](O)[C@@H](NC(=O)OC(C)(C)C)c4ccccc4)C[C@@](O)([C@@H](OC(=O)c4ccccc4)[C@H]21)C3(C)C [Docetaxel]
- median duration of response [5]: approximately 6 months
